Assay outcomes deposited in PubChem by The Scripps Research Institute Molecular Screening Center.
CHO parental Ca = counter-screen: ATP calcium response change in parental CHO cells; parental CHO-K1, ATP-induced calcium, Fluo-8 fluorescence; inhibition, % at 5.6 µM; 330,000 compounds, 0.63% hits; AID 463079;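 active means inhibition above that plate's mean sample inhibition plus 3 SD, cut at about 26% in these data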;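 further: 0% = ATP-challenged DMSO wells and 100% = DMSO wells without ATP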
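material = parental CHO cells | also added = ATP as calcium-mobilizing challenge | dosing = single point at 5.6 µM | detection = intracellular calcium via Fluo-8 no-wash fluorescent dye | read-out = % inhibition | benchmarks = low control ATP plus DMSO, high control DMSO only | repeats = one well per compound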
TAAR1 agonist = agonists of human TAAR1; Q96RJ0; activation, % at 3 µM; CHO RD-HGA16 TAAR1, Fluo-8 calcium fluorescence; vehicle wells 0%, saturating PEA agonist 100%; 360,000 compounds, 0.99% hits;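 active means activation above the mean activation of all test compounds in the run plus 3 SD, cut at about 38% in these data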
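Assay system – CHO-derived RD-HGA16 cells with stable Gα16 and human TAAR1 · Compound dosing – one-point dosing at 3 µM (nominal) · Incubation – 17-24 h seeding, 75 min 37 °C dye, 30 min RT · Measured by – kinetic Fluo-8 calcium fluorescence · Control set – DMSO vehicle as 0%, PEA at EC100 as 100% · Repeats – single well for each compound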
TAAR1 antagonist = human TAAR1 antagonism; AID 624466; Q96RJ0; 360,000 compounds, 1.5% hits; inhibition, % at 3 µM; CHO RD-HGA16 TAAR1, Fluo-8 calcium fluorescence, antagonist;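 active means inhibition above a per-plate cutoff, the mean inhibition of test compounds on that plate plus 3 SD, cut at about 49% in these data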;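 further: 0% = DMSO plus EC80 beta-PEA response and 100% = DMSO alone without agonist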
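Material: CHO RD-HGA16 cells bearing hTAAR1; compound dosing: one-point dosing, 3 µM nominal final; schedule: dye loading 75 min at 37 °C, then 30 min room temperature; measured by: calcium fluorescence with Fluo-8; control set: vehicle and agonist controls; replication: n of 1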
GPR7 antagonist = human neuropeptides B/W receptor 1 antagonism; 290,000 compounds, 1.1% hits; GPR7-expressing cells, fluorescence antagonist assay; AID 1861; inhibition, % at 4.4 µM; in the data active means inhibition above about 16%, passing the limit was not always enough;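 further: cells stimulated with the agonist NPW; 0% = agonist with vehicle and 100% = vehicle without agonist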
Target sequence (P48145 whole entry, looked up): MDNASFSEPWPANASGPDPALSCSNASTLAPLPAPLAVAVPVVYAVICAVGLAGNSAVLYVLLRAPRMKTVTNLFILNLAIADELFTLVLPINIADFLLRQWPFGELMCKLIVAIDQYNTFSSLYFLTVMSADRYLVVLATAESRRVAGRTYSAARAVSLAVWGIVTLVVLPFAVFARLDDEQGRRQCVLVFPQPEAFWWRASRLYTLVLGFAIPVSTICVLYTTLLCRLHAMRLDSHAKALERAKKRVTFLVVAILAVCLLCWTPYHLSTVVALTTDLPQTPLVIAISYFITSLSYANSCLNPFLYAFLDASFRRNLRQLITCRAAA
OX1R antag-1 = antagonists of human orexin 1 receptor (OX1R). inhibition, % at 6.6 µM. AID 485270. O43613. 330,000 compounds, 1.8% hits. OX1R-expressing cells, FRET antagonist read-out; in the data active means inhibition mostly above about 38%, no sharp cut-off; inactive means mostly below about 40%;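 further: 0% = agonist challenge alone and 100% = reference antagonist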
OX1R antag-2 = antagonists of human orexin 1 receptor; AID 434989; CHO/OX1R cells, Fluo-8 calcium fluorescence, orexin A; inhibition, % at 5 µM; 330,000 compounds, 0.43% hits; O43613;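 active means inhibition above its plate's threshold, mean inhibition of all tested compounds on the plate plus 3 SD, cut at about 37% in these data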;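 further: 0% = orexin A challenge wells and 100% = SB-334867-A antagonist wells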
GPR7 antag conf = confirmation of human GPR7 antagonists. shares compounds with GPR7 antagonist. GPR7-expressing cells, calcium fluorescence antagonist mode. inhibition, % at 4.4 µM. 2,400 compounds, 52% hits; in the data active means inhibition above about 24%;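 further: stimulated with the GPR7 agonist NPW; 0% = agonist plus vehicle and 100% = vehicle alone without agonist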
MCHR1 antagonist = antagonizes human MCHR1, a GPR7 antagonist counter-screen | shares compounds with GPR7 antagonist | MCHR1-expressing cells, fluorescence antagonist assay | inhibition, % at 4.4 µM | 2,400 compounds, 62% hits | AID 2148; in the data active means inhibition above about 22%;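 further: 0% = vehicle with agonist and 100% = vehicle without agonist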
The depositor's hits bear a star; x = no result given. Only some compounds are listed: those with a hit (about 4.6% of all), similar ones and a draw of the others.

SMILES | CHO parental Ca | TAAR1 agonist | TAAR1 antagonist | GPR7 antagonist | OX1R antag-1 | OX1R antag-2 | GPR7 antag conf | MCHR1 antagonist
COC(=O)c1ccc2c(c1)N(Cc1nc(-c3ccc(Cl)cc3)oc1C)C(=O)C1CCCN21 (stereo not drawn) | -18 | 0 | -11 | x | 11 | -32 | x | x
CCN(C(=O)COC(=O)CCOc1ccccc1C)c1c(N)n(Cc2ccccc2)c(=O)[nH]c1=O | x | 0 | 4 | x | x | x | x | x
O=C(CSC(=S)N1CCCCC1)Nc1ncc2c(n1)CCCC2=O | -20 | 3 | -33 | -7 | 17 | -19 | x | x
C[C@H](CO)N1C[C@H](C)[C@H](CN(C)S(=O)(=O)c2cccs2)OCc2cnnn2CCCC1=O | x | 2 | -2 | x | x | x | x | x
CCOCCCNS(=O)(=O)c1ccc(NC(=O)Cc2c(F)cccc2Cl)cc1 | -5 | 14 | -1 | -12 | 19 | -13 | x | x
COc1ccc(-c2cc3ncc(C(C)=O)c(C)n3n2)cc1 | -10 | -1 | 8 | -8 | 18 | -5 | x | x
COCCNC(=O)C(c1ccc(F)cc1)N(C(=O)CCC(=O)Nc1ccccn1)c1cccc(C)c1 (stereo not drawn) | -19 | -2 | -1 | 14 | 12 | -21 | x | x
N#CCCn1cc(/C=N/O)c(-c2ccc(-c3ccccc3)cc2)n1 | 0 | 1 | 6 | 27* | 23 | 6 | 31* | 42*
CCNS(=O)(=O)c1ccc(CCC(=O)N2CCc3ccccc3C2)cc1 | -6 | 3 | -33 | -17 | -10 | -12 | x | x
O=C(N/N=C/c1cccc(OC(=O)c2ccco2)c1)c1ccc(F)cc1 | -11 | -1 | 18 | 22* | 10 | -21 | 16 | 23*
CCCCn1c(SCC(=O)Nc2cc(C(F)(F)F)ccc2Cl)nnc1C(CC)N(C)C (stereo not drawn) | -10 | 4 | -3 | 2 | 12 | -1 | x | x
O=C(c1cnccn1)N(Cc1cccs1)C1(C(=O)NC2CCCC2)CCCCC1 | -7 | 1 | -2 | 26* | 17 | -15 | 37* | 21
CC[C@]12c3[nH]c4ccc(Cl)cc4c3CCN1C(=O)[C@@H](CC(=O)NCCCn1ccnc1)C[C@@H]2C(=O)N1CCN(C(=O)C2CC2)CC1 | -18 | 2 | -20 | x | 7 | -8 | x | x
CCC(=O)N1CCc2cc(Br)cc(S(=O)(=O)N(C)c3ccc(OC)cc3)c21 | 6 | 7 | 35 | 38* | 14 | 3 | 24 | 54*
N#Cc1ccc(S(=O)(=O)N2CCCN(c3ccc(C(F)(F)F)cn3)CC2)cc1 | -11 | -2 | 4 | 24* | 3 | -14 | 19 | 8
CN(C)c1ccc(-c2nnn(CC(=O)NCc3ccc4c(c3)OCO4)n2)cc1 | -6 | 4 | 7 | 24* | 21 | -16 | 1 | 12
COc1ccc(CNC(=O)C2CCC(CNC(=O)[C@@H]3Cc4ccccc4CN3)CC2)cc1 (stereo partly drawn) | -27 | 1 | 12 | 15 | 9 | -14 | x | x
Cc1ccc(S(=O)(=O)N(C)S(=O)(=O)c2ccc(C#N)cc2)cc1 | -4 | x | x | 25* | 9 | -16 | 19 | 25*
CCOC(=O)N(C)[C@H]1C[C@H]2c3[nH]c4ccccc4c3CCN2C(=O)[C@H]1[C@H](C)O | x | 3 | -19 | x | x | x | x | x
O=C(NCCc1ccc(Cl)cc1)C1CC(=O)N(CCc2ccccc2)C1 (stereo not drawn) | -11 | 13 | -20 | 16 | -3 | -1 | x | x
O=C(Nc1ccc(Br)cc1F)c1nc[nH]c1C(=O)N1CCc2ccccc2C1 | x | 1 | -8 | x | x | x | x | x
O=C(/C=C/c1ccc(Cl)cc1)c1cccnc1 | -27 | 5 | 2 | 29* | 38 | -32 | 51* | 78*
O=C(NC1CCCC1)C(c1ccccc1)N(Cc1ccco1)C(=O)Cc1cccs1 (stereo not drawn) | -23 | 2 | 25 | 42* | 33 | -14 | 35* | 21
COc1ccc(Nc2sc(C(=O)Nc3cccc(Cl)c3)c(N)c2C(=O)Nc2ccccc2OC)cc1 | 48* | x | x | 50* | 0 | 51* | 77* | 86*
COc1ccc(C2=NN(c3ccccc3)C(=O)/C2=C\c2ccc(O)c(OC)c2)cc1 | 12 | 3 | 7 | 30* | 14 | 2 | 1 | 26*
CCOC(=O)c1c(NC(=O)c2cccnc2)sc(C(C)=O)c1C | -12 | 3 | 6 | 23* | 13 | -12 | -1 | -4
